Experimental data reported in ChEMBL document CHEMBL1134545, “Design, synthesis, DNA binding, and biological evaluation of water-soluble hybrid molecules containing two pyrazole analogues of the alkylating cyclopropylpyrroloindole (CPI) subunit of the antitumor agent CC-1065 and polypyrrole minor groove binders” (J Med Chem, 2001).
≈ marks a conversion by molar mass, not a printed value.

Key:
CCRF-CEM = assay: In vitro antitumor activity against Human T-lymphoblast (CEM) cell lines.; format: functional, cell-based
Method in brief: (§1)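 Cells seeded at 250 000-300 000 cells/mL and exposed to a range of compound concentrations. Incubation for 2-3 days at 37 °C, followed by Coulter counter cell counts. IC50 is the concentration that lowers cell number by 50%. Reported as mean ± SE from dose-response curves of at least three independent experiments.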

Daudi = assay: In vitro antitumor activity against Human B-lymphoblast (Daudi) cell lines.; format: functional, cell-based; method in brief: as §1
MOLT-4 = assay: In vitro antitumor activity against Human T-lymphoblast (Molt/4) cell lines.; format: functional, cell-based; method in brief: as §1
L1210 [1] = assay: In vitro antitumor activity against Murine leukemia (L1210) cell lines.; format: functional, cell-based; conditions: Mus musculus; method in brief: as §1
FM3A = assay: In vitro antitumor activity against Murine mammary carcinoma (FM3A) cell lines.; format: functional, cell-based; conditions: Mus musculus; method in brief: as §1
E6SM [2] = assay: Antiviral activity against […] in E6SM cell cultures; format: functional; conditions: Homo sapiens
Method in brief: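 E6SM cells grown in MEM with 10% inactivated FCS, 2 mM L-glutamine and 0.3% NaHCO3, infected, then treated with varying compound concentrations. MIC is the concentration reducing virus-induced cytopathogenicity by 50%, recorded once CPE reached completion in untreated infected controls.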

E6SM [3] = assay: Antiviral activity against herpes simplex virus-1 TK-KOS ACV (HSV-1) in E6SM cell cultures; format: functional; conditions: Homo sapiens
Method in brief: (§2)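 Confluent E6SM cells, grown in MEM with 10% inactivated FCS, 2 mM L-glutamine and 0.3% NaHCO3, inoculated with 100 CCID50 per well. After 1 or 2 h, residual virus removed. Cells then incubated in MEM with 2% FCS and varying compound concentrations for 3 days. MIC is the concentration reducing virus-induced cytopathicity by 50% versus untreated control, read when control CPE complete.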

E6SM [4] = assay: Antiviral activity against Vaccinia virus in E6SM cell cultures; format: functional; conditions: Homo sapiens; method in brief: as §2
E6SM [5] = assay: Antiviral activity against herpes simplex virus-2 G (HSV-2) in E6SM cell cultures; format: functional; conditions: Homo sapiens
Method in brief: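 Confluent E6SM cells (MEM, 10% inactivated FCS) were infected with HSV-2 strain G at 100 CCID50 per well. After 1 or 2 h, residual virus was removed and the cells were incubated in MEM with 2% FCS and varying compound concentrations. MIC is the concentration reducing cytopathicity by 50%, recorded when control infected cultures reached full CPE (3 days).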

E6SM [6] = assay: Minimum cytotoxic concentration required to cause a microscopically detectable alteration of normal cell morphology; format: functional; conditions: Homo sapiens
Method in brief: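 E6SM cell cultures exposed to compound for the same duration as the antiviral assays. Cells examined under a microscope. MCC is the lowest concentration causing detectable alteration of normal cell morphology.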

E6SM [7] = assay: Antiviral activity against herpes simplex virus-1 KOS (HSV-1) in E6SM cell cultures; format: functional; conditions: Homo sapiens; method in brief: as §2
E6SM [8] = assay: Antiviral activity against herpes simplex virus-1 TK-VMW 1837 (HSV-1) in E6SM cell cultures; format: functional; conditions: Homo sapiens; method in brief: as §2
L1210 [9] = assay: Cytotoxicity against L1210 leukemia cells; format: functional, cell-based; conditions: Mus musculus; method in brief: as §1

With `Cc1n[nH]c2c(O)cc3c(c12)C(CCl)CN3C(=O)c1cc(C(=O)Nc2cc(C(=O)NCCC(=N)N)n(C)c2)n(C)n1` (stereo not given) the IC50 (CCRF-CEM) was 230 nM, the IC50 (Daudi) was 150 nM and the IC50 (MOLT-4) was 340 nM. For the same molecule, the IC50 (L1210 [1]) was 58 nM and the IC50 (FM3A) was 1600 nM.
`Cn1cc(NC(=O)c2cc(NC(=O)c3cc(C(=O)N4CC(CCl)c5c4cc(O)c4c5cnn4Cc4ccccc4)nn3C)cn2C)cc1C(=O)NCCC(=N)N` (stereo not given) showed an IC50 (CCRF-CEM) of 210 nM, an IC50 (Daudi) of 38 nM and an IC50 (MOLT-4) of 160 nM. For the same molecule, the IC50 (L1210 [1]) was 600 nM and the IC50 (FM3A) was 5600 nM.
Work on `Cc1n[nH]c2c(O)cc3c(c12)C(CCl)CN3C(=O)c1cc(C(=O)Nc2cc(C(=O)Nc3cc(C(=O)NCCC(=N)N)n(C)c3)n(C)c2)n(C)n1` (stereo not given) yielded an IC50 (CCRF-CEM) of 39 nM, an IC50 (Daudi) of 22 nM and an IC50 (MOLT-4) of 45 nM. For the same molecule, the IC50 (L1210 [1]) was 19 nM and the IC50 (FM3A) was 190 nM.
`Cn1cc(NC(=O)c2cc(C(=O)N3CC(CCl)c4c3cc(O)c3c4cnn3Cc3ccccc3)nn2C)cc1C(=O)NCCC(=N)N` (stereo not given) was tested, and the IC50 (CCRF-CEM) was 70 nM, the IC50 (Daudi) was 11 nM and the IC50 (MOLT-4) was 130 nM. It also gave an IC50 (L1210 [1]) of 240 nM and an IC50 (FM3A) of 4000 nM.
Work on `Cn1cc(NC(=O)c2cc(NC(=O)c3cc(NC(=O)c4cc(C(=O)N5CC(CCl)c6c5cc(O)c5c6cnn5Cc5ccccc5)nn4C)cn3C)cn2C)cc1C(=O)NCCC(=N)N` (stereo not given) yielded an IC50 (CCRF-CEM) of 400 nM, an IC50 (Daudi) of 100 nM and an IC50 (MOLT-4) of 310 nM. The IC50 (L1210 [1]) was 400 nM and the IC50 (FM3A) was 19300 nM.
With `Cc1n[nH]c2c(O)cc3c(c12)C(CCl)CN3C(=O)c1cc(C(=O)Nc2cc(C(=O)Nc3cc(C(=O)Nc4cc(C(=O)NCCC(=N)N)n(C)c4)n(C)c3)n(C)c2)n(C)n1.Cl` (stereo not given) the IC50 (CCRF-CEM) was 71 nM, the IC50 (Daudi) was 8.8 nM and the IC50 (MOLT-4) was 17 nM. The MIC (E6SM [2]) was > 0.16 µg/mL, the MIC (E6SM [3]) was > 0.16 µg/mL and the MIC (E6SM [4]) was 0.019 µg/mL. For the same molecule, the MIC (E6SM [5]) was 0.16 µg/mL, the MCC (E6SM [6]) was 0.8 µg/mL and the MIC (E6SM [7]) was > 0.16 µg/mL. The IC50 (L1210 [1]) was 7.4 nM, the MIC (E6SM [8]) was > 0.16 µg/mL and the IC50 (FM3A) was 31 nM.
For `Cc1n[nH]c2c(O)cc3c(c12)C(CCl)CN3C(=O)OC(C)(C)C` (stereo not given), the IC50 (CCRF-CEM) was 1260 nM, the IC50 (Daudi) was 680 nM and the IC50 (MOLT-4) was 1740 nM. The MIC (E6SM [2]) was > 1.6 µg/mL, the MIC (E6SM [3]) was > 1.6 µg/mL and the MIC (E6SM [5]) was > 1.6 µg/mL. The MCC (E6SM [6]) was 8 µg/mL, the MIC (E6SM [7]) was > 1.6 µg/mL and the IC50 (L1210 [1]) was 520 nM. For the same molecule, the MIC (E6SM [8]) was > 1.6 µg/mL and the IC50 (FM3A) was 1400 nM.
With `CC(C)(C)OC(=O)N1CC(CCl)c2c1cc(O)c1c2cnn1Cc1ccccc1` (stereo not given) the IC50 (CCRF-CEM) was 6720 nM, the IC50 (Daudi) was 7520 nM and the IC50 (MOLT-4) was 8550 nM. It also gave an IC50 (L1210 [1]) of 2710 nM and an IC50 (FM3A) of 18300 nM.
`Cc1nn(Cc2ccccc2)c2c1C13CC1CN(C(=O)OC(C)(C)C)C3=CC2=O` (racemic) showed an IC50 (L1210 [9]) of 3060 nM.
In the case of `Nc1nc2c(ncn2COCCO)c(=O)[nH]1` [ACYCLOVIR], the MIC (E6SM [2]) is reported as > 400 µg/mL, the MIC (E6SM [3]) is reported as 48 µg/mL (≈ 213 µM) and the MIC (E6SM [5]) is reported as 0.077 µg/mL (≈ 0.342 µM). For the same molecule, the MCC (E6SM [6]) was > 400 µg/mL, the MIC (E6SM [7]) was 0.077 µg/mL (≈ 0.342 µM) and the MIC (E6SM [8]) was 0.384 µg/mL (≈ 1.71 µM).
With `O=c1[nH]c(=O)n([C@H]2C[C@H](O)[C@@H](CO)O2)cc1/C=C/Br` [BRIVUDINE] the MIC (E6SM [2]) was > 400 µg/mL, the MIC (E6SM [3]) was 240 µg/mL (≈ 720 µM) and the MIC (E6SM [4]) was 0.077 µg/mL (≈ 0.231 µM). The MIC (E6SM [5]) was 240 µg/mL (≈ 720 µM), the MCC (E6SM [6]) was > 400 µg/mL and the MIC (E6SM [7]) was 0.015 µg/mL (≈ 0.045 µM). For the same molecule, the MIC (E6SM [8]) was 0.128 µg/mL (≈ 0.384 µM).
`Nc1nc2c(ncn2COC(CO)CO)c(=O)[nH]1` [GANCICLOVIR] was tested, and the MIC (E6SM [2]) was > 100 µg/mL, the MIC (E6SM [3]) was 1.92 µg/mL (≈ 7.52 µM) and the MIC (E6SM [5]) was 0.004 µg/mL (≈ 0.0157 µM). The MCC (E6SM [6]) was > 100 µg/mL, the MIC (E6SM [7]) was 0.004 µg/mL (≈ 0.0157 µM) and the MIC (E6SM [8]) was 0.019 µg/mL (≈ 0.0744 µM).
`NC(=O)c1ncn([C@@H]2O[C@H](CO)[C@@H](O)[C@H]2O)n1` [RIBAVIRIN] showed an MIC (E6SM [2]) of 48 µg/mL (≈ 197 µM), an MIC (E6SM [3]) of 240 µg/mL (≈ 983 µM) and an MIC (E6SM [4]) of 16 µg/mL (≈ 65.5 µM). For the same molecule, the MIC (E6SM [5]) was 48 µg/mL (≈ 197 µM), the MCC (E6SM [6]) was > 400 µg/mL and the MIC (E6SM [7]) was 240 µg/mL (≈ 983 µM). It also gave an MIC (E6SM [8]) of 240 µg/mL (≈ 983 µM).
